Assay results published in ChEMBL document CHEMBL5042517, “Discovery, X-ray Crystallography, and Anti-inflammatory Activity of Bromodomain-containing Protein 4 (BRD4) BD1 Inhibitors Targeting a Distinct New Binding Site” (J Med Chem, 2022).
Converted amounts (≈) assume the structure as drawn. The source made the active and inactive calls. No cut-off for these calls is given here.

Key:
[1] = target: T1, Bromodomain-containing protein 4 (Homo sapiens, UniProt O60885)
[2] = tested on: Bromodomain-containing protein 4 (Homo sapiens), O60885 [E151A]
[3] = Antiinflammatory activity in human SAEC assessed as inhibition of Poly(I:C) induced IL-6 expression pretreated for 24 hrs followed by Poly(I:C) addition for 4 hrs by qRT-PCR analysis; type: functional, cell-based
In short: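 Poly(I:C) 10 μg/mL then added for 4 h. CIG5 or IL-6 mRNA measured by qRT-PCR (ΔΔCt, PPIA normalized). IC50 from a four-parameter fit, mean ± SD of three independent runs.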

[4] = target: T1, Bromodomain-containing protein 4; experiment: Binding affinity to wild type human BRD4 BD1 (42 to168 residues) expressed in bacterial competent cells assessed as increase in thermal stability by thermal shift assay
[5] = target: Bromodomain-containing protein 2 (Homo sapiens, UniProt P25440); experiment: Binding affinity BRD2 BD1 (unknown origin) incubated for 1 hr by TR-FRET assay
Bromodomain-containing protein 2, sequence (P25440 whole entry): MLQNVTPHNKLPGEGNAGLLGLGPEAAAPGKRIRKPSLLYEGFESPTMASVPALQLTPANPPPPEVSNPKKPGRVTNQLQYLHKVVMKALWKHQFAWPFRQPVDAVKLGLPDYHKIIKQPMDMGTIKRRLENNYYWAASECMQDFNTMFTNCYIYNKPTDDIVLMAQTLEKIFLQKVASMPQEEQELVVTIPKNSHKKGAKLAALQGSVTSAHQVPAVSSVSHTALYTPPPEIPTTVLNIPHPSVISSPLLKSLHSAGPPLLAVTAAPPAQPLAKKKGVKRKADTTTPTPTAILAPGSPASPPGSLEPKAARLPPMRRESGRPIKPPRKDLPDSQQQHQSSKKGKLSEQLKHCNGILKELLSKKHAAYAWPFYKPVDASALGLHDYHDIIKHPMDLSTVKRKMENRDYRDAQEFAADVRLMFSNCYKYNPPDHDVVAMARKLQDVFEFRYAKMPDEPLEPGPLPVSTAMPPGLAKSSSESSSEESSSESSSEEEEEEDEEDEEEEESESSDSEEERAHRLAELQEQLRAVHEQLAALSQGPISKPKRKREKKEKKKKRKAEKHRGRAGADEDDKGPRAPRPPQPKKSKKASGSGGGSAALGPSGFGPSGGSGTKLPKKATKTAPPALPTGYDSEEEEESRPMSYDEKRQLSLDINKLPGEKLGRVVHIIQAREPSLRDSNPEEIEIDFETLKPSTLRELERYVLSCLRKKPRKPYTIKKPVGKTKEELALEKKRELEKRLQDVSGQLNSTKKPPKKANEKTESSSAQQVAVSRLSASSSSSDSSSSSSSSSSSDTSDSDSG
In short: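 Commercial TR-FRET kit with recombinant BRD2 bromodomain. Inhibitor at 0.01 nM–100 μM, 1 h at room temperature. Excitation 340 nm; 670/620 nm emission ratio read with 100 μs delay. IC50 from a four-parameter fit, mean of three runs.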

[6] = AUC (0 to t) in rat at 20 mg/kg, po; type: ADME, organism-based; set-up: dose 20 mg/kg; conditions: in vivo
[7] = Volume of distribution at steady state in rat at 20 mg/kg, po; type: ADME, organism-based; conditions: in vivo
[8] = target: T1, Bromodomain-containing protein 4; remark: listed apart in the source
[9] = Volume of distribution at steady state in rat at 10 mg/kg, iv; type: ADME, organism-based; conditions: in vivo, read-out: Vdss
[10] = Cmax in rat at 10 mg/kg, iv; type: ADME, organism-based; set-up: route intravenous, dose 10 mg/kg; conditions: in vivo
[11] = target: T1, Bromodomain-containing protein 4; remark: listed apart in the source
[12] = Aqueous solubility of the compound after 24 hrs by HPLC analysis; type: physicochemical; conditions: buffer
In short: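 Compound suspended in water and shaken 24 h at 25 °C, then centrifuged and filtered. Supernatant analyzed by C18 reverse-phase HPLC with one-point calibration against solutions of known concentration.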

[13] = tested on: Bromodomain-containing protein 4 (Homo sapiens), O60885 [E151A]; remark: listed apart in the source
Mus musculus [14] = experiment: Antiinflammatory activity in C57BL/6 mouse model of poly(I:C)-induced acute airway inflammation assessed as decrease in IL-6 level in BALF at 10 mg/kg, po administered 1 day prior to poly(I:C) stimulation; type: functional, organism-based
[15] = target: T1, Bromodomain-containing protein 4; remark: listed apart in the source
[16] = tested on: Bromodomain-containing protein 4 (Homo sapiens), O60885 [E151A]; remark: listed apart in the source
[17] = Half life in rat at 20 mg/kg, po; type: ADME, organism-based; conditions: in vivo
CREB-binding protein = CREB-binding protein (Homo sapiens, UniProt Q92793); experiment: Binding affinity CBP (unknown origin) incubated for 1 hr by TR-FRET assay
CREB-binding protein, sequence (Q92793 whole entry): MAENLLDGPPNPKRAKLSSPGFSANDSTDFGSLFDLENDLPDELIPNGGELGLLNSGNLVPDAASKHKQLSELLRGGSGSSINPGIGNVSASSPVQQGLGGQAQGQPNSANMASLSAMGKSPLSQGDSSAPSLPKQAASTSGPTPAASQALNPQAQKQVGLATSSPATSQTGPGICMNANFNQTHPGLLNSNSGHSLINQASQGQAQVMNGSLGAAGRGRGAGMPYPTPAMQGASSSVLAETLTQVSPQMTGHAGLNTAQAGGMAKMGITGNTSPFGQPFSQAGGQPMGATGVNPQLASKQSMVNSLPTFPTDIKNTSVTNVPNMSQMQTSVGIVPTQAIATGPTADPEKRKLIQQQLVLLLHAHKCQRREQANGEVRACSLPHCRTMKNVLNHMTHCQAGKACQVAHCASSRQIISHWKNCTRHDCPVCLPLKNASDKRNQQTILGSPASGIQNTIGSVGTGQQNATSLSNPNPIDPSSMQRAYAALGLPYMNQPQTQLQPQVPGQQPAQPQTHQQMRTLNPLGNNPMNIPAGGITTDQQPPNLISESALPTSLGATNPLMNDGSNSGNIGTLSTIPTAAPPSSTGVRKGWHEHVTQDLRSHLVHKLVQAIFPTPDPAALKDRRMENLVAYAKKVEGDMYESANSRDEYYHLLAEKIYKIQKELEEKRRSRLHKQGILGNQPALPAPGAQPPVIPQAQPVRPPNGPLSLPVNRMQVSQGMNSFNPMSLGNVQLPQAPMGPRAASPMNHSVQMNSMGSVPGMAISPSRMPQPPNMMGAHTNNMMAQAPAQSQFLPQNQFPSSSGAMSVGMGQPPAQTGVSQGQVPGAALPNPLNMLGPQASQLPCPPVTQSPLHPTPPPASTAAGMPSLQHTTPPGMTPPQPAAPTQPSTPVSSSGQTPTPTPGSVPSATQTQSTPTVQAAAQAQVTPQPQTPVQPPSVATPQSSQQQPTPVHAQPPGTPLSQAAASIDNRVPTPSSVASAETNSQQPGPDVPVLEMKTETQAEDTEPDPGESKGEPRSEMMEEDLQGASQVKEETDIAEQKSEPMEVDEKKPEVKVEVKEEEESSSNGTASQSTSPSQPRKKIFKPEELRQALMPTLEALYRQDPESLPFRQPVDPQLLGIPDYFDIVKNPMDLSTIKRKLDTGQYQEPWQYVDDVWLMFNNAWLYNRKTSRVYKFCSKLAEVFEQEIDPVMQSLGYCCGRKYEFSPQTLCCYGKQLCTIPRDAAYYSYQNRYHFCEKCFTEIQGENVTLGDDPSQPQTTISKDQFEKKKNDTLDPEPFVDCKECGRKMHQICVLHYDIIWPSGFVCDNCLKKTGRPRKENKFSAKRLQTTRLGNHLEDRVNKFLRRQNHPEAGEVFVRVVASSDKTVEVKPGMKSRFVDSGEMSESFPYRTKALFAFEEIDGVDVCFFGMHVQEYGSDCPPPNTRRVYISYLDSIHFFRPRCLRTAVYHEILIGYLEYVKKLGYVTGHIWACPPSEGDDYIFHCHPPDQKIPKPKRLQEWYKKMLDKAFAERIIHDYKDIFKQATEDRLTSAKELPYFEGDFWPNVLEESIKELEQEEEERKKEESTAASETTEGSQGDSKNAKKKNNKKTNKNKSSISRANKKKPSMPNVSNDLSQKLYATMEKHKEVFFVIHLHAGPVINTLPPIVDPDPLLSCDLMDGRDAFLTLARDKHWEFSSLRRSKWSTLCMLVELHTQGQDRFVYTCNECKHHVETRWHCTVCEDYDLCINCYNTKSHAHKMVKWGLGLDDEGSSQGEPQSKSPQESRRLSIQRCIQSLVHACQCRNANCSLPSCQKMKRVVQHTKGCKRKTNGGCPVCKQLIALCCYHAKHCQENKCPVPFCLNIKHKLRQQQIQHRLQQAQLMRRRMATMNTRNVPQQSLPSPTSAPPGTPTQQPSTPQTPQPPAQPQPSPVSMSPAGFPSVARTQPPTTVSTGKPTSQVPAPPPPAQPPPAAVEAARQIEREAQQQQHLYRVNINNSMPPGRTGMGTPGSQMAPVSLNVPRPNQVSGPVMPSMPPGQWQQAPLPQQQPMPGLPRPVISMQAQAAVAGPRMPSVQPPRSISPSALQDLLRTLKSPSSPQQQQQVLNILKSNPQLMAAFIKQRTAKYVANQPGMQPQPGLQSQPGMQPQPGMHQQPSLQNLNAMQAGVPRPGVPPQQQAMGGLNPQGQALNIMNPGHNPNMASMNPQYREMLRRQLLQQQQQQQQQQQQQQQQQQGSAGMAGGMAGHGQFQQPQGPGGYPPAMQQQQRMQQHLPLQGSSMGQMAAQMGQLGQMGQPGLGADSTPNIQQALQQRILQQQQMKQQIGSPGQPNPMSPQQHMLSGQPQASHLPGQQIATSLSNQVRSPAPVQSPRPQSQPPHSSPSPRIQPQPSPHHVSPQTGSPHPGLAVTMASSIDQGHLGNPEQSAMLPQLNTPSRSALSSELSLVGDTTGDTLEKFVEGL

[18] = target: T1, Bromodomain-containing protein 4; remark: listed apart in the source
Mus musculus [19] = experiment: Antiinflammatory activity in C57BL/6 mouse model of poly(I:C)-induced acute airway inflammation assessed as decrease in neutrophils level in BALF at 10 mg/kg, po administered 1 day prior to poly(I:C) stimulation; type: functional, organism-based
[20] = target: T1, Bromodomain-containing protein 4; remark: listed apart in the source
[21] = tested on: Bromodomain-containing protein 4 (Homo sapiens), O60885 [E151A]; remark: listed apart in the source

ΔTm [1]: 6.6 °C | ΔTm [2]: 0.5 °C | IC50 [3]: 370 nM | Activity [4]: Dose-Dependent Effect | IC50 [5]: 835 nM | AUC(0-t) [6]: 602 ng·h/mL | Vdss [7]: 170 L/kg | ΔTm [8]: 4.5 °C | Vd [9]: 16 L/kg | Cmax [10]: 1920 ng/mL | ΔTm [11]: 0.7 °C | solubility [12]: 3500 µg/mL (≈ 6.83 mM) | ΔTm [13]: 0.5 °C | ΔTm [15]: 15.8 °C | ΔTm [16]: 0.7 °C | half-life [17]: 3.7 h | IC50 (CREB-binding protein): > 10000 nM | ΔTm [18]: 1.1 °C | ΔTm [20]: 5.8 °C | ΔTm [21]: 0.7 °C
Structure (SMILES): O=C(Nc1ccc(C(F)(F)F)cc1)Nc1ccc(S(=O)(=O)N2CCC[C@H]2CN2CCOCC2)cc1
Activity (Mus musculus [14]): inactive | Activity (Mus musculus [19]): Active
